The source of these data is ChEMBL document CHEMBL3864188, “Polyamine Conjugation as a Promising Strategy To Target Amyloid Aggregation in the Framework of Alzheimer's Disease” (ACS Med Chem Lett, 2016).

In data set [1] the target is Amyloid-beta precursor protein (Homo sapiens) (UniProt P05067). The data set can be described thus: Inhibition of amyloid beta (1 to 42) (unknown origin) self-aggregation assessed as residual amyloid beta 42 monomer level at 10 uM after 24 hrs by ESI-IT-MS analysis. The method in brief:
(§1)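 Aβ42 incubated 24 h at 30 °C with or without inhibitor; monomer (Aβ42m) and oxidized monomer (Aβ42m Ox) quantified by mass spectrometry with reserpine as internal standard. Residual monomer expressed versus t0 control; oxidized monomer expressed as fold over 24 h control. Test levels 2, 10 and 50 μM.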

For the next data set, the system named is neuronal. The data set can be described thus: Neuroprotective activity against human amyloid beta (1 to 42)-induced neuronal cell death in rat mixed cortical neurons assessed as decrease in number of dead neurons up to 25 uM incubated for 72 hrs by trypan blue dye based phase contrast microscopic analysis. The method in brief:
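Rat mixed cortical cultures exposed to Aβ42 oligomers preformed by 72 h incubation, with compound added separately; 72 h exposure. Trypan blue–stained dead neurons counted in three random fields/well; means ± SEM of nine determinations.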

Data set [2] has as its system T67. The data set is described as follows: Pro-oxidant activity in human T67 cells assessed as induction of mitochondrial ROS generation after 4 hrs by MitoSOX Red probe based fluorescence assay. The class given is functional, cell-based. The method in brief: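 T67 cells treated 4 h with compound at 1–10 μM; mitochondrial superoxide read by MitoSOX Red fluorescence. Antimycin A (10 μM) as positive control. n = 8; one-way ANOVA with Dunnett's test versus untreated control.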

Data set [3] addresses Amyloid-beta precursor protein (Homo sapiens) (UniProt P05067). The data set is described as follows: Inhibition of amyloid beta (1 to 42) (unknown origin) self-aggregation assessed as increase in oxidized amyloid beta 42 monomer level at 10 uM after 24 hrs by ESI-IT-MS analysis relative to control. An outline of the steps: as §1
Data set [4] shares this target. The data set is described as follows: Neuroprotective activity against amyloid beta (1 to 42) (unknown origin)-induced neuronal cell death in rat mixed cortical neurons assessed as number of dead neurons at 5 uM incubated for 72 hrs by trypan blue dye based phase contrast microscopic analysis (reference value: 71.7 +/- 3.1). The method in brief:
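100 μM Aβ42 preincubated 72 h alone or with 5-fold molar excess of inhibitor, then added to rat mixed cortical cultures for a further 72 h (final inhibitor 5 μM). Dead neurons stained with Trypan blue, counted in three random microscopic fields/well; means ± SEM of nine determinations.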

The target is the same in data set [5]. The data set can be described thus: Inhibition of amyloid beta (1 to 42) (unknown origin) self-aggregation at 2 uM after 24 hrs by ESI-IT-MS analysis. The method in brief:
as §1

Data set [6] has the same target. The data set can be described thus: Inhibition of amyloid beta (1 to 42) (unknown origin) self-aggregation assessed as residual amyloid beta 42 monomer level at 2 uM after 24 hrs by ESI-IT-MS analysis. An outline of the steps: as §1
For data set [7] the target is unchanged. The data set can be described thus: Inhibition of amyloid beta (1 to 42) (unknown origin) self-aggregation assessed as increase in oxidized amyloid beta 42 monomer level at 50 uM after 24 hrs by ESI-IT-MS analysis relative to control. An outline of the steps:
as §1

The target is the same in data set [8]. The data set can be described thus: Inhibition of amyloid beta (1 to 42) (unknown origin) self-aggregation assessed as increase in oxidized amyloid beta 42 monomer level at 2 uM after 24 hrs by ESI-IT-MS analysis relative to control. The method in brief:
as §1

The species named for another data set is Rattus norvegicus. The data set can be described thus: Neurotoxicity in rat mixed cortical neurons assessed as neuronal cell death up to 50 uM after 48 hrs by trypan blue dye based phase contrast microscopic analysis. The class given is toxicity, organism-based. The settings on record: cortical neurone. The method in brief:
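Mixed rat cortical cell cultures exposed to compound at 0.25−50 μM for 48 h; dead neurons stained with Trypan blue and counted microscopically to quantify neuronal damage.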

Data set [9] concerns the target Amyloid-beta precursor protein (Homo sapiens) (UniProt P05067). The data set can be described thus: Inhibition of amyloid beta (1 to 42) (unknown origin) self-aggregation assessed as increase in oxidized amyloid beta 42 monomer level after 24 hrs by ESI-IT-MS analysis. An outline of the steps:
as §1

Data set [10] shares this target. The data set can be described thus: Inhibition of amyloid beta (1 to 42) (unknown origin) self-aggregation at 10 uM after 24 hrs by ESI-IT-MS analysis. An outline of the steps:
as §1

Data set [11] has the same target. The data set can be described thus: Inhibition of amyloid beta (1 to 42) (unknown origin) self-aggregation at 50 uM after 24 hrs by ESI-IT-MS analysis. An outline of the steps: as §1
For data set [12] the target is unchanged. The data set is described as follows: Inhibition of amyloid beta (1 to 42) (unknown origin) self-aggregation assessed as residual amyloid beta 42 monomer level at 50 uM after 24 hrs by ESI-IT-MS analysis. An outline of the steps:
as §1

The test system of data set [13] is T67. The data set can be described thus: Antioxidant activity in human T67 cells assessed as decrease in TBHP-induced ROS generation at 10 uM pretreated for 4 hrs followed by TBPH addition for 30 mins by DCFDA dye based fluorescence assay. The class given is functional, cell-based.

Calls of active or inactive are those of the source. The calls are words filed in the database; no cut-off is given here. A value given as a limit tells only on which side of the number the result lay.

Chain of Amyloid-beta precursor protein (Homo sapiens) (P05067 whole entry): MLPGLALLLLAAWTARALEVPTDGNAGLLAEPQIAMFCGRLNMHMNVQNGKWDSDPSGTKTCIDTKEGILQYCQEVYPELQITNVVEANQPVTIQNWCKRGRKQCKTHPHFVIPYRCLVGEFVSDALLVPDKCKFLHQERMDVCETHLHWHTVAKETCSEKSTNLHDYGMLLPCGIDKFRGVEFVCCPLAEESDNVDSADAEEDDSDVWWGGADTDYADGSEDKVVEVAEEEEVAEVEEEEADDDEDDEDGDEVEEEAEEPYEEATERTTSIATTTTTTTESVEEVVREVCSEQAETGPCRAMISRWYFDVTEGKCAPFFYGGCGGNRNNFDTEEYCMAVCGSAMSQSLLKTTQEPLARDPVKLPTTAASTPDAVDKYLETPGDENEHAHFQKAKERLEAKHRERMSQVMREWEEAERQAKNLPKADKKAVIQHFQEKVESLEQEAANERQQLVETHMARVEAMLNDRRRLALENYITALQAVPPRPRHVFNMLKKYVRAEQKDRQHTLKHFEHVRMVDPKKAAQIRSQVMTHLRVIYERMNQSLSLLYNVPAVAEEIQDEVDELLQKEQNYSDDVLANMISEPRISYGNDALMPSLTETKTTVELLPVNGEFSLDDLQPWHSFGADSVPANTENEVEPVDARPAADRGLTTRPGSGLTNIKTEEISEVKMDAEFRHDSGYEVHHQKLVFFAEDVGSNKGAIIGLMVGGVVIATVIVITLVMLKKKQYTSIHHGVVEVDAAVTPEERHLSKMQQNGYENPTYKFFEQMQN

In the case of `NCCCNCCCCNCCCNC(=O)CCC(=O)N1C/C(=C/c2ccc(O)c(O)c2)C(=O)/C(=C/c2ccc(O)c(O)c2)C1.O=C(O)C(F)(F)F`, the Activity in data set [1] was 53%; with T67 [2], “Dose-dependent effect”; in [4], 46.5; in [6], 27%; in the data set listed under Rattus norvegicus it was “Non-Toxic”. Further, the result with neuronal was Active. Besides, the fold change (FC) in data set [3] is 2.14; in [7], 2.79; in [8] it was 1.46. Moreover, the results for the inhibition in data set [5] and in data set [9] were 12% and “Dose-dependent effect”, respectively.
Molecule `NCCCNCCCCNCCCNC(=O)CCC(=O)N1C/C(=C/c2cccc(O)c2)C(=O)/C(=C/c2cccc(O)c2)C1` showed an inhibition in data set [10] below 10%.
Same read-out and setting: as for `NCCCNCCCCNCCCNC(=O)CCC(=O)N1C/C(=C\c2ccccc2)C(=O)/C(=C/c2ccccc2)C1`, the figure is below 10%; as for `COc1ccc(/C=C2/CN(C(=O)CCC(=O)NCCCNCCCCNCCCN)C/C(=C\c3ccc(OC)c(OC)c3)C2=O)cc1OC`, below 10%.
In data set [10], `NCCCNCCCCNCCCNC(=O)CCC(=O)N1C/C(=C\c2ccc(O)cc2)C(=O)/C(=C/c2ccc(O)cc2)C1` returned an inhibition below 10%. Besides, the Activity result in the data set on T67 [2] was “Dose-dependent effect”.
In the case of `Cl.O=C1/C(=C/c2ccc(O)c(O)c2)CNC/C1=C\c1ccc(O)c(O)c1`, the Activity in data set [1] is 20.5%; in data set [12], 61.9%; in the data set listed under Rattus norvegicus, “Non-Toxic”. For the same molecule, the inhibition in data set [11] is 54.1%; in data set [9], “Dose-dependent effect”. Also, in data set [7], the fold change (FC) stood at 2.56.
For the molecule `COc1cc(/C=C2\CN(C(=O)CCC(=O)NCCCNCCCCNCCCN)C/C(=C\c3ccc(O)c(OC)c3)C2=O)ccc1O`, the inhibition in data set [10] is below 10%. In the data set on T67 [13], the result was Active.

For orientation: inhibition means the percentage by which the read-out fell short of the control.
